Converted amounts (≈) assume the structure as drawn. The source made the active and inactive calls. The calls are words filed in the database; no cut-off is given here.
How the values were obtained:
[1] = tested on: Aspergillus flavus; test: Antifungal activity against Aspergillus flavus after 24 hrs by NCCLS two fold broth microdilution method; format: functional
In short: (§1)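 Two-fold serial microdilution following NCCLS. A spore suspension in sterile distilled water was prepared from one-day-old cultures grown on Sabouraud agar and adjusted to a final 1–5 × 10^3 spores/mL. DMSO stocks were diluted in RPMI 1640 to eleven concentrations (0.5–512 µg/mL), inoculated and held at 35 °C for 24 h. Growth was read visually and spectrophotometrically, MIC was the lowest concentration with complete inhibition, and runs were in triplicate.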

[2] = tested on: Bacillus subtilis; test: Potency index, ratio of Chloromycin MIC to compound MIC for Bacillus subtilis ATCC 21216; format: functional
[3] = target: T1, Albumin (Homo sapiens, UniProt P02768); test: Binding affinity to human serum albumin assessed as Stern-Volmer quenching constant at 293 K by fluorescence spectroscopic analysis; format: ADME; conditions: isolated protein
In short: (§2)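 Intrinsic fluorescence of HSA (single Trp-214, emission peak 348 nm) was recorded with increasing compound concentration at several temperatures. Quenching data were fitted to the Stern-Volmer equation F0/F = 1 + KSV[Q] = 1 + Kqτ0[Q] to give KSV, and Kq was derived via τ0.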

[4] = tested on: Candida albicans; test: Antifungal activity against Candida albicans ATCC 76615 after 24 hrs by NCCLS two fold broth microdilution method; format: functional; conditions: ATCC 76615, 24 h; in short: as §1
[5] = target: T1, Albumin; test: Binding affinity to human serum albumin at 273 K by scatchard plot analysis; format: ADME; conditions: isolated protein
[6] = tested on: Calf thymus DNA; test: Binding affinity to calf thymus DNA by UV-vis absorption spectra analysis; format: nucleic-acid assay; conditions: Bos taurus
In short: (§3)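 Calf thymus DNA was held at a fixed concentration and titrated with increasing amounts of compound. UV-vis absorption spectra were recorded, following the DNA absorption maximum at 260 nm.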

[7] = target: T1, Albumin; test: Binding affinity to human serum albumin assessed as quenching constant at 293 K by fluorescence spectroscopic analysis; format: ADME; conditions: isolated protein; in short: as §2
[8] = target: T1, Albumin; test: Binding affinity to human serum albumin assessed as quenching constant at 273 K by fluorescence spectroscopic analysis; format: ADME; conditions: isolated protein; in short: as §2
[9] = tested on: Staphylococcus aureus; test: Antibacterial activity against Staphylococcus aureus ATCC 25923 after 24 hrs by NCCLS two fold broth microdilution method; format: functional; conditions: ATCC 25923, 24 h
In short: (§4)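 Two-fold serial broth microdilution in 96-well plates following NCCLS. Compounds were dissolved in DMSO as stocks, then diluted in Mueller–Hinton broth to final concentrations of 0.5–512 µg/mL. Plates were inoculated and incubated at 37 °C for 24 h, with growth read visually and spectrophotometrically. MIC was taken as the lowest concentration giving complete growth inhibition. Run in triplicate, with a DMSO-plus-inoculum solvent control.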

[10] = target: T1, Albumin; test: Binding affinity to human serum albumin at 293 K by scatchard plot analysis; format: ADME; conditions: isolated protein
[11] = tested on: Staphylococcus aureus; test: Antibacterial activity against methicillin-resistant Staphylococcus aureus N315 after 24 hrs by NCCLS two fold broth microdilution method; format: functional; conditions: N315, 24 h
In short: (§5)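 Two-fold serial broth microdilution per NCCLS. Chloromycin and norfloxacin as reference drugs; DMSO with inoculum, no drug, as solvent control. Incubation 37 °C for 24 h. Growth read visually and spectrophotometrically. MIC is the lowest concentration completely inhibiting growth; triplicate.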

[12] = target: T1, Albumin; test: Binding affinity to human serum albumin assessed as change in enthalpy at 273 K by van't Hoff plot analysis; format: ADME; conditions: isolated protein
[13] = tested on: Salmonella typhi; test: Antibacterial activity against Bacillus typhi after 24 hrs by NCCLS two fold broth microdilution method; format: functional, Salmonella enterica subsp. enterica serovar Typhi; conditions: Salmonella enterica
In short: as §5, with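 “NCCLS. DMSO stocks diluted in Mueller–Hinton broth to 512, 256, 128, 64, 32, 16, 8, 4, 2, 1, 0.5 µg/mL.” for “NCCLS.”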

[14] = target: T1, Albumin; test: Binding affinity to human serum albumin assessed as Gibbs free energy change at 293 K by van't Hoff plot analysis; format: ADME; conditions: isolated protein
[15] = tested on: Bacillus subtilis; test: Antibacterial activity against Bacillus subtilis ATCC 21216 after 24 hrs by NCCLS two fold broth microdilution method; format: functional; conditions: ATCC 21216, 24 h; in short: as §4
[16] = tested on: Escherichia coli; test: Antibacterial activity against Escherichia coli ATCC 8099 after 24 hrs by NCCLS two fold broth microdilution method; format: functional; conditions: ATCC 8099, 24 h
In short: as §4, with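 “NCCLS.” for “NCCLS. Compounds were dissolved in DMSO as stocks, then diluted in Mueller–Hinton broth to final concentrations of 0.5–512 µg/mL.”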

[17] = target: T1, Albumin; test: Binding affinity to human serum albumin assessed as quenching constant at 313 K by fluorescence spectroscopic analysis; format: ADME; conditions: isolated protein; in short: as §2
[18] = target: T1, Albumin; test: Binding affinity to human serum albumin by fluorescence spectroscopic analysis; format: ADME; conditions: isolated protein
[19] = target: T1, Albumin; test: Binding affinity to human serum albumin assessed as Gibbs free energy change at 273 K by van't Hoff plot analysis; format: ADME; conditions: isolated protein
[20] = target: T1, Albumin; test: Binding affinity to human serum albumin assessed as change in entropy at 273 K by van't Hoff plot analysis; format: ADME; conditions: isolated protein
[21] = tested on: Cyberlindnera jadinii; test: Antifungal activity against Candida utilis after 24 hrs by NCCLS two fold broth microdilution method; format: functional; conditions: Williopsis jadinii; in short: as §1
[22] = tested on: Bacillus; test: Antibacterial activity against Bacillus proteus ATCC 13315 after 24 hrs by NCCLS two fold broth microdilution method; format: functional; conditions: ATCC 13315, 24 h; in short: as §4
[23] = tested on: Pseudomonas aeruginosa; test: Potency index, ratio of Chloromycin MIC to compound MIC for Pseudomonas aeruginosa ATCC 27853; format: functional
[24] = tested on: Micrococcus luteus; test: Antibacterial activity against Micrococcus luteus ATCC 4698 after 24 hrs by NCCLS two fold broth microdilution method; format: functional; conditions: NCTC 2665, 24 h; in short: as §4
[25] = target: T1, Albumin; test: Binding affinity to human serum albumin at 313 K by scatchard plot analysis; format: ADME; conditions: isolated protein
[26] = target: T1, Albumin; test: Binding affinity to human serum albumin assessed as Gibbs free energy change at 313 K by van't Hoff plot analysis; format: ADME; conditions: isolated protein
[27] = target: T1, Albumin; test: Binding affinity to human serum albumin up to 1.6 10^-5 mol/L by UV-vis absorption spectra analysis; format: ADME; conditions: isolated protein
[28] = tested on: Staphylococcus aureus; test: Potency index, ratio of norfloxacin MIC to compound MIC for Staphylococcus aureus ATCC 25923; format: functional
[29] = tested on: Calf thymus DNA; test: Binding affinity to calf thymus DNA assessed as increase in maximum absorption by UV-vis absorption spectra analysis; format: nucleic-acid assay; conditions: Bos taurus; in short: as §3
[30] = tested on: Calf thymus DNA; test: Binding affinity to calf thymus DNA assessed as hyperchromic effect up to 1.6 10^-5 mol/L by UV-vis absorption spectra analysis; format: nucleic-acid assay; conditions: Bos taurus; in short: as §3
[31] = target: T1, Albumin; test: Binding affinity to human serum albumin at 273 K by modified Stern-Volmer method; format: ADME; conditions: isolated protein
[32] = tested on: Pseudomonas aeruginosa; test: Antibacterial activity against Pseudomonas aeruginosa ATCC 27853 after 24 hrs by NCCLS two fold broth microdilution method; format: functional; conditions: ATCC 27853, 24 h
In short: as §4, with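 “NCCLS.” for “NCCLS. Compounds were dissolved in DMSO as stocks, then diluted in Mueller–Hinton broth to final concentrations of 0.5–512 µg/mL.”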

[33] = tested on: Staphylococcus aureus; test: Potency index, ratio of Chloromycin MIC to compound MIC for Staphylococcus aureus ATCC 25923; format: functional
[34] = target: T1, Albumin; test: Binding affinity to human serum albumin assessed as Stern-Volmer quenching constant at 313 K by fluorescence spectroscopic analysis; format: ADME; conditions: isolated protein; in short: as §2
[35] = target: T1, Albumin; test: Binding affinity to human serum albumin at 293 K by modified Stern-Volmer method; format: ADME; conditions: isolated protein
[36] = tested on: Calf thymus DNA; test: Inhibition of neutral red binding to calf thymus DNA up to 0.48 10^-5 mol/L by UV-vis absorption spectra analysis; format: nucleic-acid assay; conditions: Bos taurus
[37] = target: T1, Albumin; test: Binding affinity to human serum albumin assessed as Stern-Volmer quenching constant at 273 K by fluorescence spectroscopic analysis; format: ADME; conditions: isolated protein; in short: as §2
[38] = tested on: Calf thymus DNA; test: Binding affinity to calf thymus DNA assessed as hypochromic effect up to 1.6 10^-5 mol/L by UV-vis absorption spectra analysis; format: nucleic-acid assay; conditions: Bos taurus; in short: as §3
[39] = tested on: Pichia norvegensis; test: Antifungal activity against Candida mycoderma after 24 hrs by NCCLS two fold broth microdilution method; format: functional
[40] = tested on: Saccharomyces cerevisiae; test: Antifungal activity against Saccharomyces cerevisiae after 24 hrs by NCCLS two fold broth microdilution method; format: functional; in short: as §1
[41] = target: T1, Albumin; test: Binding affinity to human serum albumin at 313 K by modified Stern-Volmer method; format: ADME; conditions: isolated protein

T1 sequence (P02768 whole entry): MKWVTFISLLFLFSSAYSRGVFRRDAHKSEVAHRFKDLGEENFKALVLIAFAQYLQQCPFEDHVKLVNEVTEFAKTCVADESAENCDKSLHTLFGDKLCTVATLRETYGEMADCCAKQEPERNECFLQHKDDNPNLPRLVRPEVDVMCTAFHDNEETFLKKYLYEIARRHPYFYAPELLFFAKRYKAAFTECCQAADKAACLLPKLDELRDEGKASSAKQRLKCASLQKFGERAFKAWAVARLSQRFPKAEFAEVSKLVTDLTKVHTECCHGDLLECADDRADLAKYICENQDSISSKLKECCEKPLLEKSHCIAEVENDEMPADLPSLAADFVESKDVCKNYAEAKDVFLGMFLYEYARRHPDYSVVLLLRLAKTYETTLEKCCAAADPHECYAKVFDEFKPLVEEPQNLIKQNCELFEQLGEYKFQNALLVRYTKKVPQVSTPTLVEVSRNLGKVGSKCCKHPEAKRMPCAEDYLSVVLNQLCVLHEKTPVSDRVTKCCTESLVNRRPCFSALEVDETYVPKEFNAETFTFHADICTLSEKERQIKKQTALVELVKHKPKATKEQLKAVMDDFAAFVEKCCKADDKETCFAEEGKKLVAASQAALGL

`CC(=O)Nc1ccc(S(=O)(=O)Cc2nc3ccccc3n2Cc2ccc(F)cc2)cc1` showed an MIC [1] of 64 mg/L (≈ 146 µM), a Ratio [2] of 2 and a KSV [3] of 2.2 ×10⁴ L/mol. It also gave an MIC [4] of 64 mg/L (≈ 146 µM), a Kb [5] of 78600 M⁻¹ and a K [6] of 1.26 ×10⁴ L/mol. For the same compound, the Kq [7] was 3.44 ×10¹² L/mol/s, the Kq [8] was 5.09 ×10¹² L/mol/s and the MIC [9] was 4 mg/L (≈ 9.14 µM). For the same compound, the Kb [10] was 58400 M⁻¹, the MIC [11] was 16 mg/L (≈ 36.6 µM) and the deltaH [12] was -1.757 kJ/mol. For the same compound, the MIC [13] was 16 mg/L (≈ 36.6 µM), the deltaG [14] was -25.542 kJ/mol and the MIC [15] was 16 mg/L (≈ 36.6 µM). The MIC [16] was 32 mg/L (≈ 73.1 µM), the Kq [17] was 2.86 ×10¹² L/mol/s and the Activity [18] was “Dose-dependent effect”. It also gave a deltaG [19] of -24.31 kJ/mol, a deltaS [20] of 82.61 J/mol/K and an MIC [21] of 16 mg/L (≈ 36.6 µM). The MIC [22] was 32 mg/L (≈ 73.1 µM), the Ratio [23] was 4 and the MIC [24] was 64 mg/L (≈ 146 µM). For the same compound, the Kb [25] was 41600 M⁻¹, the deltaG [26] was -26.774 kJ/mol and the Activity [27] was “Active”. For the same compound, the Ratio [28] was 2, the Activity [29] was “Dose-dependent effect” and the Activity [30] was “Active”. The Ka [31] was 54300 M⁻¹, the MIC [32] was 256 mg/L (≈ 585 µM) and the Ratio [33] was 2. For the same compound, the KSV [34] was 1.83 ×10⁴ L/mol, the Ka [35] was 36900 M⁻¹ and the inhibition [36] was “Active”. The KSV [37] was 3.26 ×10⁴ L/mol, the Activity [38] was “inactive” and the MIC [39] was 64 mg/L (≈ 146 µM). It also gave an MIC [40] of 64 mg/L (≈ 146 µM) and a Ka [41] of 35800 M⁻¹.
